Assay results of several laboratories.
Each line is one published result; the experiments were not run side by side.
Organism: Escherichia coli
Effect on: microbial growth

SMILES	test	test system	setting	MIC
COC(=O)c1cc(-c2cccc(NC(=O)Nc3ccc(Cl)cc3Cl)c2)on1	broth dilution	ATCC25922	–	> 64 µg/mL
CN[C@H](CC(C)C)C(=O)N[C@H]1C(=O)N[C@@H](CC(N)=O)C(=O)N[C@H]2C(=O)N[C@H]3C(=O)N[C@H](C(=O)N[C@H](C(=O)O)c4cc(O)cc(O)c4-c4cc3ccc4O)[C@H](O)c3ccc(c(Cl)c3)Oc3cc2cc(c3O[C@@H]2O[C@H](CO)[C@@H](O)[C@H](O)[C@H]2O[C@H]2C[C@](C)(N)[C@H](O)[C@H](C)O2)Oc2ccc(cc2Cl)[C@H]1O	–	ATCC10798	–	> 32 µg/mL
C[n+]1c(/C=C/c2ccc(O)cc2)cc(/C=C2\Sc3ccccc3N2CCCN2CCOCC2)c2ccccc21.[I-]	broth dilution	ATCCBAA2469	–	8 µg/mL
COC(=O)c1cc(-c2cccc(NC(=S)Nc3cccc(Cl)c3)c2)on1	broth dilution	ATCC25922	–	> 64 µg/mL
C[n+]1c(/C=C/c2c[nH]c3ccccc23)cc(/C=C2\Sc3ccccc3N2CCCN2CCCC2)c2ccccc21.[I-]	broth dilution	ATCCBAA2469	–	4 µg/mL
C[C@H]1COCCN1c1nc(NCc2cccnc2C(F)(F)F)c2cccnc2n1	broth dilution	25922	–	128 µg/mL
Cc1cc(/C=C2\Sc3ccccc3N2CCCN2CCCCC2)c2ccccc2[n+]1C.[I-]	broth dilution	ATCCBAA2469	–	4 µg/mL
Oc1cc(Cl)ccc1Oc1ccc(Cl)cc1Cl	broth dilution	MG1655	clinical isolate	0.5 µg/mL
CC(=O)C1=C(O)C(CC(C)C)NC1=O (stereo not drawn)	–	K12, K12	–	> 200 µg/mL
COC(=O)c1cc(-c2cccc(NC(=O)Nc3cccc(Cl)c3)c2)on1	broth dilution	ATCC25922	–	> 64 µg/mL
CO[C@H]1/C=C/O[C@@]2(C)Oc3c(C)c(O)c4c(O)c(c(/C=N/N5CCN(C)CC5)c(O)c4c3C2=O)NC(=O)/C(C)=C\C=C\[C@H](C)[C@H](O)[C@@H](C)[C@@H](O)[C@@H](C)[C@H](OC(C)=O)[C@@H]1C	broth dilution	ATCCBAA2469	–	> 64 µg/mL
CNC(C)C1CCC(N)C(OC2C(N)CC(N)C(OC3OCC(C)(O)C(NC)C3O)C2O)O1 (stereo not drawn)	broth dilution	R477100	–	6 µM
COC(=O)c1cc(-c2cccc(NC(=O)Nc3cccc(C(F)(F)F)c3)c2)on1	broth dilution	ATCC25922	–	> 64 µg/mL
Fc1c(F)c(F)c(F)c(F)c1F	–	ATCC25922	–	> 250 µg/mL
CN[C@H](CC(C)C)C(=O)N[C@H]1C(=O)N[C@@H](CC(N)=O)C(=O)N[C@H]2C(=O)N[C@H]3C(=O)N[C@H](C(=O)N[C@H](C(=O)O)c4cc(O)cc(O)c4-c4cc3ccc4O)[C@H](O)c3ccc(c(Cl)c3)Oc3cc2cc(c3O[C@@H]2O[C@H](CO)[C@@H](O)[C@H](O)[C@H]2O[C@H]2C[C@](C)(N)[C@H](O)[C@H](C)O2)Oc2ccc(cc2Cl)[C@H]1O	broth dilution	ATCCBAA2469	–	> 64 µg/mL
COC(=O)c1cc(-c2cccc(NC(=O)Nc3ccc(F)cc3)c2)on1	broth dilution	ATCC25922	–	> 64 µg/mL
C[n+]1ccc(/C=C2\Sc3ccccc3N2CCCN2CCCCC2)c2ccccc21.[I-]	broth dilution	ATCCBAA2469	–	4 µg/mL
CCCCCCC#Cc1cncc(-c2nnc(SCc3cc([N+](=O)[O-])cc([N+](=O)[O-])c3)n2C)c1	–	–	–	≥ 20 µg/mL
